Test: DPPH free radical scavenging assay
Procedure, shortened: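 Each well held test compound and DPPH (added as 150 µM solution, half the well volume), made up with methanol. Incubated 30 min at room temperature, then absorbance read at 517 nm. Percent inhibition was calculated from blank and sample absorbances. Ascorbic acid served as reference. Three independent experiments were run, each in triplicate.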

Compound: O=C1O[C@H]([C@@H](O)CO)C(O)=C1O [Vitamin C, Ascorbic acid]
- antioxidant activity: 95.1571 ± 0.057 µg/mL

Reference: PMC12214485 (Scientific Reports, 2025)
